Results taken from ChEMBL document CHEMBL1909641, “Rational design of 2-pyrrolinones as inhibitors of HIV-1 integrase” (Bioorg Med Chem Lett, 2011).

What was measured:
[1] = target: T1, Human immunodeficiency virus type 1 integrase (Human immunodeficiency virus 1, UniProt Q7ZJM1); assay: Inhibition of HIV1 integrase-mediated 3' processing of viral DNA after 30 mins by PAGE
[2] = target: T1, Human immunodeficiency virus type 1 integrase; assay: Inhibition of HIV1 integrase-mediated single strand tansfer of viral DNA after 30 mins by PAGE
[3] = test system: Human immunodeficiency virus 1; assay: Antiviral activity against HIV1 pNL4.3 infected in human TZM-bl cells by luciferase reporter gene assay; format: functional, organism-based
[4] = Cytotoxicity against human TZM-bl cells infected with HIV1 pNL4.3; format: cell-based
Method in brief: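 CC50 is the cytostatic concentration required to kill 50% of TZM-bl cells.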

[5] = Selectivity index, ratio of CC50 against human TZM-bl cells to EC50 for inhibition of HIV1 integrase activity in TZM-bl cells infected with HIV1 pNL4.3; format: toxicity, cell-based; conditions: read-out: Ratio CC50/EC50
Method in brief: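 SI is calculated as the CC50 in TZM-bl cells divided by the antiviral EC50.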

T1 sequence (Q7ZJM1 whole entry): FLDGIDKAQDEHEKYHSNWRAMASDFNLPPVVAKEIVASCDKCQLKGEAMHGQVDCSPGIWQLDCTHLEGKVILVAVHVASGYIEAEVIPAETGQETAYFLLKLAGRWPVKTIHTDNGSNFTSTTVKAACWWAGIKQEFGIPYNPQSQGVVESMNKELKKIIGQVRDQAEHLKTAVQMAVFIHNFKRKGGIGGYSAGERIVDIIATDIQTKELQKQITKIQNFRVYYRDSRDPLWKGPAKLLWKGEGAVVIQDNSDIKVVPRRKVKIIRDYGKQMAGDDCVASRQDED

| SMILES | IC50 [1] [µM] | IC50 [2] [µM] | EC50 ([3]; tzm-bl) | EC50 ([3]; Human immunodeficiency virus 1, pNL4.3, TZM-bl, read-out: EC50) [µM] | CC50 [4] [µM] | selectivity ratio [5] |
| --- | --- | --- | --- | --- | --- | --- |
| CN1C(=O)C(O)=C(C(=O)c2ccccc2)C1c1ccc([N+](=O)[O-])cc1 (stereo not given) | > 100 | > 100 | – | – | – | – |
| CN1C(=O)C(O)=C(C(=O)c2ccccc2)C1c1cccc(Cl)c1 (stereo not given) | > 100 | > 100 | – | – | – | – |
| CC(C)CN1C(=O)C(O)=C(C(=O)c2ccccc2)C1c1ccccc1 (stereo not given) | > 100 | > 100 | – | – | – | – |

Now from value to molecule, other results behind:

| IC50 [1] [µM] | IC50 [2] [µM] | EC50 ([3]; tzm-bl) | EC50 ([3]; Human immunodeficiency virus 1, pNL4.3, TZM-bl, read-out: EC50) [µM] | SMILES | CC50 [4] [µM] | selectivity ratio [5] |
| --- | --- | --- | --- | --- | --- | --- |
| 89 | 44 | Not Active | – | O=C(C1=C(O)C(=O)N(c2ccccc2)C1c1ccc([N+](=O)[O-])cc1)c1ccccc1 (stereo not given) | 790 | – |
| > 100 | > 100 | – | – | CN1C(=O)C(O)=C(C(=O)c2ccccn2)C1c1cccc(Cl)c1 (stereo not given) | – | – |
| 77 | 40 | – | 0.317 | COc1ccc(CCN2C(=O)C(O)=C(C(=O)c3ccccn3)C2c2cccc(Cl)c2)cc1 (stereo not given) | 26.6 | 83.7 |
| 80 | 45 | Not Active | – | COc1ccc(CCN2C(=O)C(O)=C(C(=O)c3ccccc3)C2c2ccccc2)cc1 (stereo not given) | 830 | – |
| > 100 | 100 | Not Active | – | COc1ccc(CCN2C(=O)C(O)=C(C(=O)c3ccccc3)C2c2ccc(O)cc2)cc1 (stereo not given) | 459 | – |
